Experimental data from ChEMBL document CHEMBL1125283, “Improvement in potency of an oxytocin antagonist after systematic substitutions with L-tryptophan” (J Med Chem, 1991).
Numbered stars: 1 amine (or outer) side, 2 acyl side, 3 side chain; on linkers, the order of the positions; unused ones are H or OH. Bridge positions count the residues as written; N and C are the ends. Square brackets hold non-standard residues; d marks the D form. Peptide text beside a SMILES is read from it. X1 = O=C(CC1(S[*:2])CCCCC1)[*:1]

Tests used:
[1] = species on record: Rattus norvegicus; test: Compound was evaluated for the competitive antagonism to Arginine vasopressin (AVP) in rat antidiuretic assay; format: functional, organism-based; details: Urine, read-out: pA2 (converted)
Method in brief: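 Water-loaded rats under ethanol anesthesia; antidiuretic response to AVP standard. In vivo pA2 estimated by dividing the effective dose (molar level of antagonist halving the agonist response) by an estimated distribution volume of 67 mL/kg.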

[2] = species on record: Rattus norvegicus; test: Competitive antagonist activity on oxytocin contractile action in isolated rat uterus; format: functional; details: read-out: pA2 (converted)
Method in brief: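 Uteri isolated from rats in natural estrus, bathed in Van Dyke-Hastings solution with 0.5 mM Mg2+. Isometric contractions to OT doses recorded by force-displacement transducer; response quantified as integrated area under peaks. Synthetic OT (450 units/mg) standard. pA2 by Schild method from at least four separate assays; mixed agonist/antagonist potencies approximated.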

## CC[C@H](C)[C@@H]1NC(=O)[C@@H](Cc2c[nH]c3ccccc23)NC(=O)CC2(CCCCC2)SSC[C@@H](C(=O)N2CCC[C@H]2C(=O)N[C@@H](CCCN=C(N)N)C(=O)N[C@@H](Cc2c[nH]c3ccccc23)C(N)=O)NC(=O)[C@H](CC(N)=O)NC(=O)[C@H](CCC(N)=O)NC1=O
[1]
  Kb: > 1000 nM
[2]
  Kb: 9.33 nM

## CC[C@H](C)[C@H](NC(=O)[C@@H](Cc1c[nH]c2ccccc12)NC(=O)CC12CC3CC(CC(C3)C1)C2)C(=O)N[C@@H](CCC(N)=O)C(=O)N[C@@H](CC(N)=O)C(=O)N[C@H](C(=O)N1CCC[C@H]1C(=O)N[C@@H](CCCN=C(N)N)C(=O)NCC(N)=O)C(C)C
[2]
  Kb: 4270 nM

## CC[C@H](C)[C@H](NC(=O)[C@@H](Cc1c[nH]c2ccccc12)NC(=O)CC12CC3CC(CC(C3)C1)C2)C(=O)N[C@@H](CCC(N)=O)C(=O)N[C@@H](CC(N)=O)C(=O)N[C@@H](Cc1c[nH]c2ccccc12)C(=O)N1CCC[C@H]1C(=O)N[C@@H](CCCN=C(N)N)C(=O)NCC(N)=O
[2]
  Kb: 302 nM

## CC[C@H](C)[C@H](NC(=O)[C@@H](Cc1c[nH]c2ccccc12)NC(=O)[C@H](Cc1c[nH]c2ccccc12)NC(C)=O)C(=O)N[C@@H](CCC(N)=O)C(=O)N[C@@H](CC(N)=O)C(=O)N[C@H](C(=O)N1CCC[C@H]1C(=O)N[C@@H](CCCN=C(N)N)C(=O)NCC(N)=O)C(C)C
[2]
  Kb: 3720 nM

## CC[C@H](C)[C@@H]1NC(=O)[C@H](Cc2c[nH]c3ccccc23)NC(=O)CC2(CCCCC2)SSC[C@@H](C(=O)N2CCC[C@H]2C(=O)N[C@@H](CCCN=C(N)N)C(=O)NCC(N)=O)NC(=O)[C@H](CC(N)=O)NC(=O)[C@H](CCC(N)=O)NC1=O (WIQNCPRG-NH2; linker N-5 via X1)
[2]
  Kb: 316 nM

## CC[C@H](C)[C@@H]1NC(=O)[C@@H](Cc2c[nH]c3ccccc23)NC(=O)CC2(CCCCC2)SSC[C@@H](C(=O)N2c3ccccc3C[C@H]2C(=O)N[C@@H](CCCN=C(N)N)C(=O)NCC(N)=O)NC(=O)[C@H](CC(N)=O)NC(=O)[C@H](CCC(N)=O)NC1=O
[2]
  Kb: 12 nM

## CC[C@H](C)[C@@H]1NC(=O)[C@@H](Cc2c[nH]c3ccccc23)NC(=O)CC2(CCCCC2)SSC[C@@H](C(=O)N2CCC[C@H]2C(=O)N[C@@H](CCCN=C(N)N)C(=O)N[C@@H](Cc2cn(C=O)c3ccccc23)C(N)=O)NC(=O)[C@H](CC(N)=O)NC(=O)[C@H](CCC(N)=O)NC1=O
[2]
  Kb: 21.4 nM

## CC[C@H](C)[C@@H]1NC(=O)[C@@H](Cc2c[nH]c3ccccc23)NC(=O)CC2(CCCCC2)SSC[C@@H](C(=O)N[C@@H](Cc2c[nH]c3ccccc23)C(=O)N[C@@H](CCCN=C(N)N)C(=O)NCC(N)=O)NC(=O)[C@H](CC(N)=O)NC(=O)[C@H](CCC(N)=O)NC1=O
[1]
  Kb: > 1580 nM
[2]
  Kb: 8.71 nM

## CC[C@H](C)[C@@H]1NC(=O)[C@@H](Cc2c[nH]c3ccccc23)NC(=O)CC2(CCCCC2)SSC[C@@H](C(=O)N2CCC[C@H]2C(=O)N[C@@H](Cc2c[nH]c3ccccc23)C(=O)NCC(N)=O)NC(=O)[C@H](CC(N)=O)NC(=O)[C@H](CCC(N)=O)NC1=O
[1]
  Kb: > 1000 nM
[2]
  Kb: 6.03 nM

## CC[C@H](C)[C@@H]1NC(=O)[C@@H](Cc2c[nH]c3ccccc23)NC(=O)CC2(CCCCC2)SSC[C@@H](C(=O)N2CCC[C@H]2C(=O)N[C@@H](CCCN=C(N)N)C(=O)NCC(N)=O)NC(=O)[C@H](CC(N)=O)NC(=O)[C@H](CCC(N)=O)NC1=O ([dW]IQNCPRG-NH2; linker N-5 via X1)
[1]
  Kb: > 1260 nM
